The source of these data is ChEMBL document CHEMBL5705897, “Characterization of WZ4003 and HTH-01-015 as selective inhibitors of the LKB1-tumour-suppressor-activated NUAK kinases” (Biochem J, 2014).

Activity calls are given as the source filed them. No cut-off for these calls is given here.

In assay [1] the target is MAP/microtubule affinity-regulating kinase 3 (Homo sapiens) (UniProt P27448). In words: Inhibition of recombinant human N-terminal His6-tagged MARK3 (2 to 729 residues) expressed in baculovirus infected Sf21 cells assessed as remaining activity at 1 uM using CHKtide as substrate incubated for 30 mins in presence of [gamma-33P]ATP by filter binding method relative to control. An outline of the steps:
(§1)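 Screened at the International Centre for Protein Kinase Profiling against a 140-kinase panel, with inhibitor at 0.1 or 1 μM; activity expressed as percentage of DMSO control reactions, mean of triplicate reactions.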

Assay [2] addresses Mitogen-activated protein kinase 13 (Homo sapiens) (UniProt O15264). In words: Inhibition of recombinant human GST-tagged P38delta (1 to 365 residues) expressed in Escherichia coli assessed as remaining activity at 1 uM using MBP as substrate incubated for 30 mins in presence of [gamma-33P]ATP by filter binding method relative to control. An outline of the steps:
as §1

Assay [3] has as its target Ribosomal protein S6 kinase alpha-1 (Homo sapiens) (UniProt Q15418). Description: Inhibition of recombinant human N-terminal His6-tagged RSK1 (1 to 735 residues) expressed in baculovirus infected Sf21 cells assessed as remaining activity at 1 uM using KKLNRTLSVA as substrate incubated for 30 mins in presence of [gamma-33P]ATP by filter binding method relative to control. An outline of the steps: as §1

Assay [4] concerns Ribosomal protein S6 kinase beta-1 (Homo sapiens), P23443 [T412E]. Description: Inhibition of recombinant human His6-tagged S6K1 T412E mutant (1 to 421 residues) expressed in baculovirus infected Sf21 cells assessed as remaining activity at 1 uM using KKRNRTLTV as substrate incubated for 30 mins in presence of [gamma-33P]ATP by filter binding method relative to control. An outline of the steps: (§2)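 Run within a 140-kinase specificity panel at the International Centre for Protein Kinase Profiling. Compounds were dissolved in DMSO and tested in vitro at 0.1 or 1 μM. Activity is expressed as percentage of kinase activity in DMSO control reactions, as the mean ± S.D. of triplicate reactions.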

For assay [5], the target named is MAP kinase-interacting serine/threonine-protein kinase 2 (Homo sapiens) (UniProt Q9HBH9). Description: Inhibition of recombinant human N-terminal GST/C-terminal His6-tagged MNK2alpha (2 to 465 residues) expressed in Escherichia coli assessed as remaining activity at 1 uM using eIF4E as substrate incubated for 30 mins in presence of [gamma-33P]ATP by filter binding method relative to control. An outline of the steps: as §1

The target of assay [6] is MAP kinase-activated protein kinase 2 (Homo sapiens) (UniProt P49137). Description: Inhibition of recombinant human N-terminal GST/C-terminal Myc-tagged MAPKAPK2 (46 to 400 residues) expressed in Escherichia coli assessed as remaining activity at 1 uM using KKLNRTLSVA as substrate incubated for 30 mins in presence of [gamma-33P]ATP by filter binding method relative to control. The method, boiled down: as §1

For assay [7], the target named is Calcium/calmodulin-dependent protein kinase type 1 (Homo sapiens) (UniProt Q14012). Description: Inhibition of recombinant human N-terminal GST-tagged CAMK1alpha (2 to 369 residues) expressed in Escherichia coli assessed as remaining activity at 1 uM using YLRRRLSDSNF as substrate incubated for 30 mins in presence of [gamma-33P]ATP by filter binding method relative to control. The method, boiled down: as §1

The target in assay [8] is Ephrin type-B receptor 4 (Homo sapiens) (UniProt P54760). Description: Inhibition of recombinant human N-terminal His6-tagged EPHB4 (561 to 987 residues) expressed in baculovirus infected Sf21 cells assessed as remaining activity at 1 uM using Poly (Glu,Tyr) as substrate incubated for 30 mins in presence of [gamma-33P]ATP by filter binding method relative to control. An outline of the steps: as §2

For assay [9], the target named is Platelet-derived growth factor receptor alpha (Homo sapiens) (UniProt P16234). Description: Inhibition of recombinant human PDGFRalpha (551 to 10589 residues) expressed in baculovirus infected Sf21 cells assessed as remaining activity at 1 uM using KKKKEEIYFFFG as substrate incubated for 30 mins in presence of [gamma-33P]ATP by filter binding method relative to control. An outline of the steps: as §1

Assay [10] has as its system MEF. Description: Inhibition of cell migration in NUAK1+/+ MEF cells at 10 uM pre incubated for 1 hr followed by overnight incubation and measured after 15 to 20 hrs by microscopic based wound healing assay. In kind it is functional. Particulars: Mus musculus. The method, boiled down:
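Wound healing: equal MEF numbers loaded into both chambers of inserts with a 500 μm gap, inhibitor (10 μM) added 1 h before; after overnight at 37 °C, 5% CO2 insert removed and gap closure filmed by time-lapse microscopy every 2 min over 15–20 h; triplicate.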

The target of assay [11] is T1, NUAK family SNF1-like kinase 1 (Homo sapiens) (UniProt O60285).
T1 sequence (whole entry): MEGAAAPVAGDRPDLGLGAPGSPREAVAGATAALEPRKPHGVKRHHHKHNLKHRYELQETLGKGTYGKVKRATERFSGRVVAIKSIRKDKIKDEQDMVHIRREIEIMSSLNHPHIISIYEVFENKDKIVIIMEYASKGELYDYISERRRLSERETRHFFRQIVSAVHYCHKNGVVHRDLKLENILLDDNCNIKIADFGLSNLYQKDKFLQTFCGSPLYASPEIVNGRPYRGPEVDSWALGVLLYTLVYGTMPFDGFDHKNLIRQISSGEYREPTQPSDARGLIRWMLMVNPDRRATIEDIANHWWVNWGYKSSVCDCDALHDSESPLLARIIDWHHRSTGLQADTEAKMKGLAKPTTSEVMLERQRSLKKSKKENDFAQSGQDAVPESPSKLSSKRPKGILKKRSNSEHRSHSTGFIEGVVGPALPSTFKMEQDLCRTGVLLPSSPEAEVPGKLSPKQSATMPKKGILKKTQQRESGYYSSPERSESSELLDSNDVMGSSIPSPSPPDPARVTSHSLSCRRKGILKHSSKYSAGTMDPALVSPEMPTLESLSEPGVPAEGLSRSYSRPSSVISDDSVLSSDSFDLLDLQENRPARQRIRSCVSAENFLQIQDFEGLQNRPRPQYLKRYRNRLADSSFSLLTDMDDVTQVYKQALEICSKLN
In words: Inhibition of NUAK1 in human U2OS cells assessed as reduction in MYPT1 phosphorylation at Ser445 residues at 10 uM after 16 hrs by immunoblot analysis. In kind it is cell-based. The method, boiled down:
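U2OS cells or NUAK1+/+ MEFs treated with or without 10 μM inhibitor for 16 h, then 20 min in EDTA-PBS dissociation buffer with 10 μM inhibitor or DMSO; detached by tapping and 70 g 3 min spin, lysed immediately and immunoblotted for MYPT1 p-Ser445; three separate experiments.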
A general note: Immunoblotting shows a protein as a band on a membrane.

The subject of assay [12] is MEF. In words: Antiproliferative activity against NUAK1+/+ MEF cells assessed as reduction in cell viability at 10 uM after 5 days by CellTiter 96 non-radioactive cell proliferation assay. In kind it is functional, cell-based. As to conditions: Mus musculus, time 5.0 day. The method, boiled down:
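Colorimetric CellTiter 96 AQueous proliferation assay in 96-well format; 2000 cells/well seeded for U2OS, 3000 cells/well for MEFs; grown 5 days with or without 10 μM inhibitor; run in triplicate. Inhibitors dissolved in DMSO, final DMSO in medium ≤1%. MEFs cultured in DMEM/10% FBS, glutamine, non-essential amino acids, sodium pyruvate.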

Chain of Ribosomal protein S6 kinase alpha-1 (Homo sapiens) (Q15418 whole entry, the tested form may be a part): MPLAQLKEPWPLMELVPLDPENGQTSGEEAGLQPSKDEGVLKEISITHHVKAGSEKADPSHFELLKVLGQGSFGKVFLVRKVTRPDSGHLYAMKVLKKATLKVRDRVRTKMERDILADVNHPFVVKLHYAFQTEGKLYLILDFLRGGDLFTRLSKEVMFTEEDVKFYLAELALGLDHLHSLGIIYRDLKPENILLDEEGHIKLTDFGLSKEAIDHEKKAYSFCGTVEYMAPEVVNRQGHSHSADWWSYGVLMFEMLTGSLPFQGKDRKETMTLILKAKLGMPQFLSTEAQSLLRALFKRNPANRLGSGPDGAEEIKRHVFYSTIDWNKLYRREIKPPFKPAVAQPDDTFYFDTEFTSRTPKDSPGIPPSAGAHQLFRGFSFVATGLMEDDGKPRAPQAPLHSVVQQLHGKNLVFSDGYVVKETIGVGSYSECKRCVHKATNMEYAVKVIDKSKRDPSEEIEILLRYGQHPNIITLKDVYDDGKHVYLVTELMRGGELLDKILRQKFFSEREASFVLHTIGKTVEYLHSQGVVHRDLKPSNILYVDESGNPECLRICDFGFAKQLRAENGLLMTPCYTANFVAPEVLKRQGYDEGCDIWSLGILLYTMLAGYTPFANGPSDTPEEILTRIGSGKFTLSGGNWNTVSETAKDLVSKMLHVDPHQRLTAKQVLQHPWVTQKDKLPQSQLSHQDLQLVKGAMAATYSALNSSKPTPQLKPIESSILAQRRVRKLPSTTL
Chain of MAP kinase-activated protein kinase 2 (Homo sapiens) (P49137 whole entry, looked up, the tested form may be a part): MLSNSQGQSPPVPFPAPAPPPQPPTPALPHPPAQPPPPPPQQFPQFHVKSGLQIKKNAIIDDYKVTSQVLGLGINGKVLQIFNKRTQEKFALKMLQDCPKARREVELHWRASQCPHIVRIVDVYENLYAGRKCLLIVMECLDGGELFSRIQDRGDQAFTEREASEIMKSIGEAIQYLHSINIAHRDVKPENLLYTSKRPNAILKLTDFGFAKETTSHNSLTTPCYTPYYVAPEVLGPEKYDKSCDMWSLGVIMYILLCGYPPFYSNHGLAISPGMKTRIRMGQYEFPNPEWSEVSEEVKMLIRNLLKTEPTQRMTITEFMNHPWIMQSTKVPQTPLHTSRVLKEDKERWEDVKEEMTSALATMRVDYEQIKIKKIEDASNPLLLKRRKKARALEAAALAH
Chain of Ribosomal protein S6 kinase beta-1 (Homo sapiens), P23443 [T412E] (P23443 whole entry T412E, looked up, the tested form may be a part): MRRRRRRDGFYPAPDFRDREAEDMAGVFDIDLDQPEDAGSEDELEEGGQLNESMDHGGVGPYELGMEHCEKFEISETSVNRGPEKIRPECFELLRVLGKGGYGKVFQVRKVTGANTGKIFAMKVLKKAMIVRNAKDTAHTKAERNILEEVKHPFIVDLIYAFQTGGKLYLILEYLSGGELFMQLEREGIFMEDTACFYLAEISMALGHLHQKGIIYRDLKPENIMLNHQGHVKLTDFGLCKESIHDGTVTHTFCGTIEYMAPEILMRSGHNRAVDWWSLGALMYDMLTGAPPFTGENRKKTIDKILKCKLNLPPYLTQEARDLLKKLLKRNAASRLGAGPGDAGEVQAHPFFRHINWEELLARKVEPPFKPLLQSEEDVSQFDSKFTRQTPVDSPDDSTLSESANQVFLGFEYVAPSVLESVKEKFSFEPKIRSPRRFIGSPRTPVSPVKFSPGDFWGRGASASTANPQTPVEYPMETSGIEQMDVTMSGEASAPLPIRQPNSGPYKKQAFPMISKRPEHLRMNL
Chain of Calcium/calmodulin-dependent protein kinase type 1 (Homo sapiens) (Q14012 whole entry, looked up, the tested form may be a part): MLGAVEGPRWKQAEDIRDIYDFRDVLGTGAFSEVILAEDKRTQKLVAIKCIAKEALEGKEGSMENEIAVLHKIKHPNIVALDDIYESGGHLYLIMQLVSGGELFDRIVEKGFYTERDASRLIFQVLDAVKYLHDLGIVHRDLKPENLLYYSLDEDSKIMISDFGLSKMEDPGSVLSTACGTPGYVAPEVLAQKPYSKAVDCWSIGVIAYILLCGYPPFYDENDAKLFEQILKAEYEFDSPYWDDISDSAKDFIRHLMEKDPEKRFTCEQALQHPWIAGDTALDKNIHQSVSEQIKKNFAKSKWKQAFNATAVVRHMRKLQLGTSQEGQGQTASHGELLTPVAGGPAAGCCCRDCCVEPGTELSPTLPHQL
Chain of MAP kinase-interacting serine/threonine-protein kinase 2 (Homo sapiens) (Q9HBH9 whole entry, looked up, the tested form may be a part): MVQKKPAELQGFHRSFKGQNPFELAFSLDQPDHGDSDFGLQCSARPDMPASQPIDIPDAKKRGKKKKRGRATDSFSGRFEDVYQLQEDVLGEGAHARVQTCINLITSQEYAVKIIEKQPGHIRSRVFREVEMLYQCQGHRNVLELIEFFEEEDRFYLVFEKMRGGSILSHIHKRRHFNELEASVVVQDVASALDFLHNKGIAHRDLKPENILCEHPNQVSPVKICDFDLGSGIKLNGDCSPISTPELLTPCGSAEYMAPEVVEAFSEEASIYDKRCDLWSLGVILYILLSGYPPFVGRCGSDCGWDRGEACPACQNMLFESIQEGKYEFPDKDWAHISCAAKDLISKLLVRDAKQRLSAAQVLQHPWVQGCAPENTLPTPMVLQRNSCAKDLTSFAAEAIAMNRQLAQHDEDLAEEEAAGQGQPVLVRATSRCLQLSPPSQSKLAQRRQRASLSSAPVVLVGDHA
Chain of Ephrin type-B receptor 4 (Homo sapiens) (P54760 whole entry, the tested form may be a part): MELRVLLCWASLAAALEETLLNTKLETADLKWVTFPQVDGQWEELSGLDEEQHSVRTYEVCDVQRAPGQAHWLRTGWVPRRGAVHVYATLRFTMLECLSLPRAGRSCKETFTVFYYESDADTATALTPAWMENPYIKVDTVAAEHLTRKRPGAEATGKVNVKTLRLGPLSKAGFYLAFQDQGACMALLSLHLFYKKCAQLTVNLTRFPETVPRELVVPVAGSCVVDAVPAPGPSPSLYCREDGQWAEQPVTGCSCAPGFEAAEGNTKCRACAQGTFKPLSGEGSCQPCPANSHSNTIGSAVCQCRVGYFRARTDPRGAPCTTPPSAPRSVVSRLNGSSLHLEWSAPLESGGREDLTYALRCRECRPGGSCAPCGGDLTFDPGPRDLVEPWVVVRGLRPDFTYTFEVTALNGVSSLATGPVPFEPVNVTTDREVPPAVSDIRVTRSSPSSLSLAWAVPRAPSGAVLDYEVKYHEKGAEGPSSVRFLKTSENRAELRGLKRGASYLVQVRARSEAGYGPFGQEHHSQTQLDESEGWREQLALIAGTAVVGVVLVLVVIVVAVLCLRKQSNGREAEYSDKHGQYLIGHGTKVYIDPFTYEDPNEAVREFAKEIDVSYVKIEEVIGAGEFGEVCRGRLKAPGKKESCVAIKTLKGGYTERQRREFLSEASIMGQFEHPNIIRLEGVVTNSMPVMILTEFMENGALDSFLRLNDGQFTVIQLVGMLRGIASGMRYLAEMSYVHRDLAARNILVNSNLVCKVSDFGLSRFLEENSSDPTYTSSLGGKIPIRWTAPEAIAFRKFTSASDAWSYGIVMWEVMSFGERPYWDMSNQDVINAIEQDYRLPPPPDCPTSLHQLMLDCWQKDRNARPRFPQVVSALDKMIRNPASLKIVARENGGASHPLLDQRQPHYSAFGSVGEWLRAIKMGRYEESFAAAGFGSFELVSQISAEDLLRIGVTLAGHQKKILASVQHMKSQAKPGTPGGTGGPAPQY
Chain of Platelet-derived growth factor receptor alpha (Homo sapiens) (P16234 whole entry, the tested form may be a part): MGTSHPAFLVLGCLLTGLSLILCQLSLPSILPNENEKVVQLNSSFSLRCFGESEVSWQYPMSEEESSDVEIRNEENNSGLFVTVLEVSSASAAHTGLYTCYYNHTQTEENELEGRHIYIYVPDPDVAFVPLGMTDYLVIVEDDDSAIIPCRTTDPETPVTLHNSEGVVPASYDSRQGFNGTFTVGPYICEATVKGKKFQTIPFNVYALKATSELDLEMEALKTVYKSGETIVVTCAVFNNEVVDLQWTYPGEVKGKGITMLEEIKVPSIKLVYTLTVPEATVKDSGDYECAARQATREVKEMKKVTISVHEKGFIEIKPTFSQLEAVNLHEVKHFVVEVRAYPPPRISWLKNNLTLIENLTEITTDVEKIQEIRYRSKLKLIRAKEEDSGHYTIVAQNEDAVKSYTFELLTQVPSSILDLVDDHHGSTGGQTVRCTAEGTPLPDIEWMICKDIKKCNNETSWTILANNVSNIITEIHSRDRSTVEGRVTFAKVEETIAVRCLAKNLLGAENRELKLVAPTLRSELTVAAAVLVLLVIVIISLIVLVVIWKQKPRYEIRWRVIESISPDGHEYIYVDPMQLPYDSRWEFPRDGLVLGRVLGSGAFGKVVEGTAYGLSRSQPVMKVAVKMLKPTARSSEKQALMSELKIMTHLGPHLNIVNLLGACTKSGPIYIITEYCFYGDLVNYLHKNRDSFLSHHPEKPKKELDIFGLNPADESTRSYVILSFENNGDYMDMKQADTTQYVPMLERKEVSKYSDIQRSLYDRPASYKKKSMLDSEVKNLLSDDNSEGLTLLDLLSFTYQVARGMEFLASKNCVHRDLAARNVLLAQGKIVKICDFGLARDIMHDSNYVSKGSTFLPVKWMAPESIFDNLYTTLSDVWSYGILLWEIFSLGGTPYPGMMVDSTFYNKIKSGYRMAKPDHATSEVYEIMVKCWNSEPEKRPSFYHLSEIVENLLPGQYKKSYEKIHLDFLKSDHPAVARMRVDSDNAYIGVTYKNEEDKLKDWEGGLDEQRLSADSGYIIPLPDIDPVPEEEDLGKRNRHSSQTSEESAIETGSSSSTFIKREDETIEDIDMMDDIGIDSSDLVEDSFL
Chain of Mitogen-activated protein kinase 13 (Homo sapiens) (O15264 whole entry, the tested form may be a part): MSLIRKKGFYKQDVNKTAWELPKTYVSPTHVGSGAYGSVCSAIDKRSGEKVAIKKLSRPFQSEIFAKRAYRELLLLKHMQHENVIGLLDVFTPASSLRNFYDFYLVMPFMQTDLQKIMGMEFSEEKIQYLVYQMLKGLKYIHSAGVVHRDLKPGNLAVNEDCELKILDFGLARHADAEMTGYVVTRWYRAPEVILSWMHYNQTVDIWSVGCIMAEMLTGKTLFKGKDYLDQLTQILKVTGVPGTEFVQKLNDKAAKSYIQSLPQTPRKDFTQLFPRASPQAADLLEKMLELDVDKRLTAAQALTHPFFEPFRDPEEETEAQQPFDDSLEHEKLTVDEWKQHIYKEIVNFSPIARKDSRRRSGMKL

With `CCC(=O)Nc1cccc(Oc2nc(Nc3ccc(N4CCN(C)CC4)cc3OC)ncc2Cl)c1`, the Activity in [1] was found to be 51%; in assay [2], 63%; in assay [3], 67%; in assay [4], 83%; in assay [5] it was 84%; in assay [6] it was 82%. Moreover, the Activity came out at 81% in assay [7], 83% in assay [8] and 96% in assay [9]. The inhibition entry in assay [10], in [11] and in assay [12] was “Active” in each case.
